Out of some 310,000 compounds screened, about 1,500 (0.48%) were called active.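 The calls were made as follows: active = B-score above 5 SD of library B-scores, and initial fluorescence ratio not above library mean plus 5 SD; inactive = the rest.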 For the sample, actives were picked, then their nearest neighbours and some compounds at random.
Target: Short transient receptor potential channel 4 (Mus musculus) (UniProt Q9QUQ5)
Experiment: TRPC4 cation channel opening, calcium rise – Fluo4 calcium, HEK293 TRPC4beta/mu-opioid cells, primary screen (AID 2237);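 as to B-score: positive B-score marks a calcium rise read as TRPC4 activation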
Settings: Fluo4 calcium fluorescence, at 10 µM; active compounds read high
Summary of the method: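 Assay system: HEK293 cells stably co-expressing mouse TRPC4beta and mu-opioid receptor / Timing: Fluo4 dye loading 45 min at room temperature, 110 s recording / Signal: Fluo4 calcium-sensitive dye fluorescence, kinetic, 1 Hz baseline / Read-out: integrated baseline-normalised fluorescence ratio, converted to per-well B score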

Short transient receptor potential channel 4 (Mus musculus), sequence (Q9QUQ5 whole entry, looked up): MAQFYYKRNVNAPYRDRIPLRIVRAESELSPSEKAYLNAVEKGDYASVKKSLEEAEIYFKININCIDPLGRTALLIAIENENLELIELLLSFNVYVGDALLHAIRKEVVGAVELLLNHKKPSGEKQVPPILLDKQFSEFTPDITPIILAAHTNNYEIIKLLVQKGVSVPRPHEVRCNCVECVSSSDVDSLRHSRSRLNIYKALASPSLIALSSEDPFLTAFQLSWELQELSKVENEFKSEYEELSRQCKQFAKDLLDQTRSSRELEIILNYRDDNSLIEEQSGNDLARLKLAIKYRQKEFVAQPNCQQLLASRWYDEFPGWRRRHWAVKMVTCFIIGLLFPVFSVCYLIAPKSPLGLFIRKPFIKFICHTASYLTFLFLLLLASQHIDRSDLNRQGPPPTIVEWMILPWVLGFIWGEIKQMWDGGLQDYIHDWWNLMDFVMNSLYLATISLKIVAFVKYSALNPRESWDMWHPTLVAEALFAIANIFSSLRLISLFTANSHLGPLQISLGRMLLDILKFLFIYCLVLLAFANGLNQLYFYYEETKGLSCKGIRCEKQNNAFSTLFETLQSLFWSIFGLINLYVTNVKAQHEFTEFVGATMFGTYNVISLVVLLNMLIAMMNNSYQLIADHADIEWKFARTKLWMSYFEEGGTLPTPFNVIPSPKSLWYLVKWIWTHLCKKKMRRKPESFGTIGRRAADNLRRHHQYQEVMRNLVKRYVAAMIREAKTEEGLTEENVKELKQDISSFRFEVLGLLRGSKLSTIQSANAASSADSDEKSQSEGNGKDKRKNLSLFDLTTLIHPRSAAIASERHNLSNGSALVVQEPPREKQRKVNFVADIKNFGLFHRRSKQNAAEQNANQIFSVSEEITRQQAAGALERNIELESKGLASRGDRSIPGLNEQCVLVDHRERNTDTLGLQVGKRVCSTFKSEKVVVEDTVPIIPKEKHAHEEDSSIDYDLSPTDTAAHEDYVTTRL

B-score, inactive:
Cc1onc(-c2ccccc2)c1C(=O)Nc1ccccc1C#N, CC(=O)Nc1nc2ccccc2n1Cc1ccc(C)cc1, COc1ccc(NC(=O)CC2C(=O)NC3CCCCC3N2C(=O)c2ccc(F)cc2)cc1 (stereo not drawn), COCC(=O)Nc1ccc(Br)cc1, COc1ccc(CCN(C)C(=O)C2CCCN(Cc3ccc(OC)c(OC)c3)C2)cc1OC (stereo not drawn), O=C(Nc1cccnc1)c1cc(Cl)ccc1Cl, CSCc1nnc(NC(=O)c2ccc(S(=O)(=O)N3CCCCC3C)cc2)o1 (stereo not drawn), Cc1cc(N2CCN(c3ccc(F)cc3)CC2)n2ncnc2n1, CCCCn1c(-c2cccc(C)c2)nc2cc3[nH]c(=O)c(C(C)C)nc3cc21, CO/N=C/c1cn(-c2ccc(Cl)cc2)nn1, CN(CCc1cn[nH]c1)C(=O)CC1C(=O)NCCN1Cc1cccc(Oc2ccccc2)c1 (stereo not drawn), Clc1ccc(-c2cc(-c3ccccn3)on2)c(Cl)c1, N#CC1(NC(=O)COC(=O)CCN=C2NS(=O)(=O)c3ccccc32)CCCCC1, COc1ccc(-n2nc(C(=O)NCC(=O)Nc3cccc(C)n3)c3ccccc3c2=O)cc1, CC1CCN(C(=O)C2CCN(S(=O)(=O)N3CCC4(CC3)OCCO4)CC2)CC1, CC(NC(=O)COC(=O)c1ccc(Cl)cc1O)c1ccc(F)cc1 (stereo not drawn), C=CCN(C(=O)c1cc(C)cc(C)c1)C1(C(=O)Nc2ccccc2)CCN(C(C)C)CC1, CC(NC(=O)C(C)(C)C)C(c1cccs1)N1CCN(Cc2ccccc2)CC1 (stereo not drawn), NS(=O)(=O)c1ccc(CCNc2nc(C(F)(F)F)nc3ccccc23)cc1, COCCN1C(=O)N[C@@H](CCc2ccccc2)[C@H](C(C)=O)[C@H]1C, COc1ccc(C(=O)NC2CCN(C(=S)NCCc3ccccc3)CC2)cc1, COc1ccc2c(c1)SC(C)CC2=O (stereo not drawn), CN(CC(=O)Nc1ccccc1Cl)C(=O)COc1cccc2c1OC(C)(C)C2, COc1ccc(-n2ncc3c(SCC(=O)NNC(C)=O)ncnc32)cc1, CCc1ccccc1NC(=O)c1cc(-c2ccc3c(c2)OCO3)on1, COc1ccc(-c2cc(=O)oc3cc(OC(C)C(=O)NCC4CCC(C(=O)O)CC4)ccc23)cc1 (stereo not drawn), O=C(OCCN=C1NS(=O)(=O)c2ccccc21)c1cccc([N+](=O)[O-])c1, COc1cc(OC)c(-n2c(C)cc(C=O)c2C)cc1Cl, O=C(NCc1ccccc1)C1=C[C@@H](c2ccc(C(F)(F)F)cc2)C[C@@H](OCc2ccc(CO)cc2)O1, Cc1ccc(CNC(=O)Cc2cn(C)c3ccccc23)cc1, COC(=O)C1CCCCN1C(=O)c1ccc(OC2CCN(C(C)=O)CC2)c(OC)c1 (stereo not drawn), O=C(NCc1ccccc1)C1=C[C@@H](c2ccccc2)C[C@@H](OCCCCO)O1, O=S(=O)(Oc1ccccc1C(=S)N1CCOCC1)c1ccc(Cl)cc1, Cc1ccnc(NC(=O)CCNS(=O)(=O)c2ccc(C)c(C)c2)c1, CC1(C)C2CCC13CS(=O)(=O)NC3C2 (stereo not drawn), CN(C)C(=O)N1CCNCC1, C/C=C(\C)C(=O)NCCN1C2=NC[C@H](Cc3ccc(O)cc3)N2C[C@@H]1Cc1ccc(OC)cc1, Cc1ccc(-c2nn(-c3ccccc3)cc2CN(Cc2ccccc2)C(=O)CCC(=O)O)o1, Cn1c(CCNS(=O)(=O)c2ccc(F)cc2)nnc1SCc1cccnc1, Cc1[nH]n(-c2cccc(Cl)c2)c(=O)c1/C=N/n1c(C)nc2ccccc2c1=O, CCOCCCNC(=O)C(=O)NCCCOCC, COc1ccc(-n2nc(C(=O)NCC(=O)N3CCC(C(N)=O)CC3)c3ccccc3c2=O)cc1OC, O=C(c1c(F)cccc1Cl)N1CCN(c2ccccn2)CC1, CC(CN1CCCCC1)c1ccccc1 (stereo not drawn), COc1ccccc1CCNS(=O)(=O)c1cc2c3c(c1)C(C)C(=O)N3CCC2 (stereo not drawn), Cc1ccc(C(=O)NCC(=O)OCC(=O)NC2CCCCCCC2)cc1, OCCC#Cc1ccc(CN2CCN(Cc3ccsc3)C(CCO)C2)cc1 (stereo not drawn), COc1ccc(C(=O)NC(=S)NC2CCCCC2)cc1, COc1ccccc1N1CCN(c2nc(C)cc(=O)[nH]2)CC1, COc1ccccc1NC(=O)CC(NCCN(C)C)C(=O)O (stereo not drawn), Cc1ccc(OCC(=O)NNC(=S)NCc2ccccc2)cc1, O=c1[nH]c2ccccc2s1, COC(=O)c1sc(-c2ccc(C(C)(C)C)cc2)cc1NC(=O)/C=C/C(=O)O

B-score, active:
CC(c1cccnc1)N(CCN(C)C)C(=O)Nc1ccc(Cl)c(Cl)c1 (stereo not drawn) 62, COc1ccc(C[C@H]2CN3C(=NC[C@H]3C)N2CCNC(=O)CCC2CCCCC2)cc1 78, Cc1nc(/N=C(\N)NC(=O)NC2CCCCC2)nc2ccccc12 90, CC(C)Oc1ccc(CCC(=O)NNC(=S)NCc2ccccc2)cc1 123, CCCCC(=O)NNC(=S)NC(=O)C(c1ccccc1)c1ccccc1 152, S=C(Nc1ccc(Br)cc1Cl)NC1CCN(Cc2ccccc2)CC1 57, O=c1c2cc(Br)ccc2nc(-c2cccc(Cl)c2)n1O 121, CC(C)(C)[C@H]1C=C(C(=O)NCc2ccccc2)O[C@@H](OCc2ccc(CO)cc2)C1 136, CCc1ccc(C(CNc2nc(C(F)(F)F)nc3ccccc23)N(C)C)cc1 (stereo not drawn) 51, COc1ccc(C(=O)NC(=S)NNC(=O)c2c(-c3ccccc3)noc2C)cc1 133, COCCN1C2=C(COC(C)(C)C2)C(=S)NC1c1ccccc1 (stereo not drawn) 76, CCc1ccc(-c2nn(-c3ccccc3)cc2CSC(=N)N)cc1 260, COc1ccc(CCN(C)CCN2C(=O)c3ccccc3C2=O)cc1OC 159, CCNS(=O)(=O)c1ccc(NC(=O)Nc2cccc(OC)c2)cc1 54, O=C(NCc1ccccc1)C1=C[C@@H](C2CCCCC2)C[C@@H](OCc2ccc(CO)cc2)O1 151
